# The list is not random: actives were taken first. Their share in the collection is about 4.3%.
# CAL PDZ FP-1: human CAL PDZ-peptide interaction inhibition. Q9HD26. purified CAL PDZ, TMR-peptide fluorescence polarization, 1 h. inhibition, % at 20 µM. hit rate 0.02% among 330,000. AID 504414;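 active means highest replicate inhibition of at least 40%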;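 further: plate controls were DMSO neutral control wells for no effect and unlabeled competitor peptide control wells for full effect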
#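 material = purified tagged CAL PDZ domain construct (CerCALP) | buffer or medium = sodium phosphate/NaCl buffer pH 7.4 with TCEP, IgG, Thesit | reagent = TMR-labelled reporter peptide T*-PRC34 bound in PDZ groove | incubation = 1 h room-temperature incubation prior to read | measured by = fluorescence polarization (mP) | evaluation = percent inhibition from loss of millipolarization | control set = unlabelled peptide and DMSO controls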
# ALR H2O2 inh: blocks human ALR sulfhydryl oxidase activity | P55789 | inhibition, % (test concentration not listed) | purified ALR, DTT oxidation, H2O2 HRP-luminol luminescence | hit rate 3.8% among 290,000;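 active means mean replicate inhibition above about 79%, with every replicate also reaching it, limit read from the data; inconclusive means only one of the two criteria met; inactive means mean below limit and not every replicate reaching it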
# Target sequence (P55789 whole entry, looked up): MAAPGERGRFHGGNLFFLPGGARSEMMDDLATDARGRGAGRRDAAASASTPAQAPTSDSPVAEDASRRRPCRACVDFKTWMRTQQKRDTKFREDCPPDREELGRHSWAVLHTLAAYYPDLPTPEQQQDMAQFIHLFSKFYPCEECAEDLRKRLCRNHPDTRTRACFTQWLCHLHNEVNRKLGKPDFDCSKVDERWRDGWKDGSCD
# DYRK1A inh: blocks rat Dyrk1A kinase activity; ADP-Glo luminescence, NFATc1 peptide; Q63470; inhibition, % at 12.5 µM; hit rate 0.43% among 310,000; in the data active means inhibition above about 50%;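 further: plate controls were vehicle with enzyme for no effect and no enzyme for full effect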
# CAL PDZ FP-2: inhibitors of human CAL PDZ peptide binding. Q9HD26. hit rate 0.92% among 300,000. inhibition, % at 24.9 µM. AID 602252. purified CAL PDZ, TMR-peptide fluorescence polarization, 1 h;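 active means mean inhibition of at least 30% with at least half of replicates also reaching 30%; inconclusive means no clear call, values can overlap the other calls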;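 further: 0% = DMSO neutral control and 100% = excess unlabeled competitor peptide PRC23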
# Rtt109 HAT inh: C. albicans Rtt109 histone acetyltransferase inhibition. hit rate 0.16% among 330,000. inhibition, % at 34.9 µM. purified Rtt109/Vps75, ThioGlo CoA-SH fluorescence, 4 h. Q5AAJ8. AID 540336;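 active means inhibition of at least 50% in every replicate; inconclusive means best replicate reaches 50% inhibition but some replicates fall short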
# The depositor's hits bear a star; ? = inconclusive; . = not tested or not shown.
SMILES,CAL PDZ FP-1,ALR H2O2 inh,DYRK1A inh,CAL PDZ FP-2,Rtt109 HAT inh
CC(=O)Nc1ccc(Nc2nnc(-c3ccc(O)cc3)c3ccccc23)cc1,.,84*,12,-7,-2
CC(C)COCC(O)CCC(=O)NNC(=S)Nc1ccccc1 (stereo not drawn),0,93*,-2,-1,1
COCCn1nnnc1SCC(=O)NCc1ccc2c(c1)OCO2,-1,96*,-7,1,18
CCOC(=O)c1[nH]c2ccccc2c1N=CN(CC)CC,-1,99*,-2,0,-4
C/C=C(\C)C(=O)O[C@H](c1cc2ccc(=O)oc2cc1OC)[C@@H](O)C(C)(C)O,0,-6,5,-3,-2
CCOC(=O)/C(=N\Nc1ccccc1Cl)N(C)C1CCCCC1,0,99*,.,-3,2
CCOc1ccccc1C(=O)Nc1nnc(Cc2ccc(OC)c(OC)c2)s1,-4,0,-2,-4,1
CC(=O)Oc1ccc2c(C)cc(=O)oc2c1,0,22,9,0,0
O=C(COC(=O)c1cc(S(=O)(=O)N2CCOCC2)c(Cl)cc1Cl)c1ccc[nH]1,-3,-4,.,3,0
COC(=O)Nc1ccc(S(=O)(=O)Nc2ncccn2)cc1,0,.,2,-6,.
COC(=O)c1ccc(/C=N/Nc2nc(-c3ccc(C)cc3)cs2)cc1,0,.,-5,-2,-6
COc1ccccc1-c1cccc([C@@H]2C[C@H]3[C@H](CON3C)CN2S(=O)(=O)c2ccccc2C)c1,-2,.,.,-1,-2
O=C1c2ccccc2C(Nc2ccccc2)N1Cc1ccc2c(c1)OCO2 (stereo not drawn),-2,7,-1,4,7
Cc1ccc2c(C)c(C(=O)NCc3ccc(S(N)(=O)=O)cc3)oc2c1,1,-16,1,-1,-5
COc1ccc(C(=O)Nc2c(C)csc2C(=O)O)cc1,0,2,1,-6,-3
COc1ccc(CN(C)C(=O)c2cc(S(=O)(=O)N3CCCCCC3)ccc2OC)cc1OC,-2,-6,5,-4,57*
CCOC(=O)c1c(NC(=O)CN2CCN(S(=O)(=O)c3cc(Cl)ccc3Cl)CC2)sc(C(=O)N(C)C)c1C,-3,.,0,.,7
O=C(O)c1nn(CC(=O)N2CCC(Cc3ccccc3)CC2)c(=O)c2ccccc12,-1,-7,-7,.,-2
C/C(=N\NC(=O)Cc1cc(=O)[nH][nH]1)c1cccc([N+](=O)[O-])c1,-1,18,0,-7,.
Cc1ccc(/C=C2/CNC/C(=C/c3ccc(C)cc3)C2=O)cc1,0,.,3,39*,0
O=C(NCC1CCCCC1)c1cccnc1,4,1,1,43*,1
O=C(c1ccc2c(c1)OCO2)N1CCN(c2ccc(F)cc2)CC1,0,97*,-2,4,-13
COc1ccc(CN2CCNC(=O)C2CC(=O)NCCC2=CCCCC2)c(F)c1 (stereo not drawn),-2,.,-2,-3,6
COc1cc(/C=N/NC(=S)N/N=C/c2cc(OC)c(OC)c(OC)c2)cc(OC)c1OC,3,88*,-3,0,5
Cc1cc(C)n2c(Br)c(CSc3nc4ccccc4s3)nc2n1,-4,0,1,-3,16
SMILES,CAL PDZ FP-1,ALR H2O2 inh,DYRK1A inh,CAL PDZ FP-2,Rtt109 HAT inh
CCOC(=O)c1c(-c2ccccc2)csc1NC(=O)CCN1CCOCC1,-3,3,2,0,-1
Cc1nnc2sc(SCc3ccc(Cl)cc3)nn2c1=O,-1,.,5,-2,6
CN(C)CCC(=O)N1c2ccccc2Sc2ccc(C(F)(F)F)cc21,0,98*,9,-4,2
Nc1nc(-c2ccccc2)[nH]c(=O)c1N,-3,-14,75*,-1,2
COc1ccc(CNc2ncc(-c3cccc([N+](=O)[O-])c3)n2C)c(OC)c1OC,1,98*,11,.,2
CCNC(=O)c1ccccc1SCC(=O)Nc1ccc(F)cc1,0,-6,-4,.,-2
O=C1CSC(c2cccnc2)N1c1ccccc1 (stereo not drawn),-1,96*,-4,.,6
CCc1ccc(-c2cn3c(n2)SCC3)cc1,0,-2,0,1,-2
CC1CC(C)C(=NNC(N)=O)C(C(O)CC2CCC(=O)NC2=O)C1 (stereo not drawn),1,.,0,51*,3
COc1ccc(Cl)cc1NC(=S)NNC(=O)c1cccnc1,1,89*,3,-3,1
CCOC(=O)C(=O)NNc1ccccc1C,-1,98*,5,3,-10
